In brackets after ≈: the same amount, converted by molar mass.
Columns and labels:
Assay type in all cases: functional
Clostridium perfringens = experiment: Antimicrobial activity against Clostridium perfringens CNCTC 5770 after 24 hrs by broth microdilution method; settings: CNCTC 5770, 24 h
Method in brief: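 Colonies grown on blood agar (nutrient agar, 5% ovine blood) were suspended in PBS pH 7.2–7.3, set to 0.5 McFarland, and diluted 1:20 in MH broth for the final inoculum. Compounds were in DMSO (≤2.5% final), tested by NCCLS-modified microdilution with drug-free, sterility and DMSO controls.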

Staphylococcus aureus [1] = experiment: Antimicrobial activity against methicillin-resistant Staphylococcus aureus 3202 after 24 hrs by broth microdilution method; settings: Staphylococcus aureus, 3202, 24 h
Method in brief: (§1)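 Colonies grown on nutrient agar with 5% ovine blood were suspended in PBS (pH 7.2–7.3), adjusted to 0.5 McFarland, and diluted 1:20 in Mueller–Hinton broth. Compounds were dissolved in DMSO (final ≤2.5%) and tested by NCCLS-modified broth microdilution with drug-free, sterility and broth+DMSO controls.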

Pasteurella multocida = experiment: Antimicrobial activity against Pasteurella multocida clinical isolate after 24 hrs by broth microdilution method
Method in brief: (§2)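 Broth microdilution MIC in Mueller–Hinton broth, per modified NCCLS guidelines. Strains were grown on nutrient agar with 5% ovine blood. Colonies were suspended in PBS (pH 7.2–7.3), adjusted to 0.5 McFarland, then diluted 1:20 in MH broth. Compounds were in DMSO, ≤2.5% final. Drug-free, sterility and DMSO controls were included.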

Staphylococcus aureus [2] = experiment: Antimicrobial activity against methicillin-resistant Staphylococcus aureus 630 after 24 hrs by broth microdilution method; settings: Staphylococcus aureus, 630, 24 h; method in brief: as §1
Staphylococcus aureus [3] = experiment: Antimicrobial activity against Staphylococcus aureus ATCC 29213 after 24 hrs by broth microdilution method; settings: ATCC 29213, 24 h; method in brief: as §2
Staphylococcus aureus [4] = experiment: Antimicrobial activity against methicillin-resistant Staphylococcus aureus 63718 after 24 hrs by broth microdilution method; settings: Staphylococcus aureus, 63718, 24 h; method in brief: as §1
Bacillus cereus = experiment: Antimicrobial activity against Bacillus cereus ATCC 14579 after 24 hrs by broth microdilution method; settings: ATCC 14579, 24 h; method in brief: as §2
Mycobacterium kansasii = experiment: Antimycobacterial activity against Mycobacterium kansasii DSM 44162 after 7 days; settings: DSM 44162, 168 h
Method in brief: (§3)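 MIC by broth microdilution in Middlebrook 7H9 with ADC enrichment. Compounds were dissolved in DMSO. Inoculum: colonies in sterile water adjusted to 0.5 McFarland, then diluted 1:1000 in sterile water. Drug-free, sterility and medium+DMSO controls were included. Wells were read visually after static incubation in the dark.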

Mycobacterium marinum = experiment: Antimycobacterial activity against Mycobacterium marinum CAMP 5644 after 21 days; settings: CAMP 5644, 504 h; method in brief: as §3
[5] = system: Mycolicibacterium smegmatis; experiment: Antimycobacterial activity against Mycobacterium smegmatis ATCC 700084 after 3 days; settings: ATCC 700084, 72 h
Method in brief: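 Middlebrook 7H9 plus ADC broth microdilution MIC, with compounds in DMSO. Colonies were suspended in sterile water to 0.5 McFarland, then diluted 1:1000 in sterile water. Drug-free, sterility and DMSO controls were included. The visual read followed 3 days of static aerobic incubation at 37 °C in darkness.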

Row | Compound | MIC (Clostridium perfringens) | MIC (Staphylococcus aureus [1]) | MIC (Pasteurella multocida) | MIC (Staphylococcus aureus [2]) | MIC (Staphylococcus aureus [3]) | MIC (Staphylococcus aureus [4]) | MIC (Bacillus cereus) | MIC (Mycobacterium kansasii) | MIC (Mycobacterium marinum) | MIC [5]
1 | O=C(Nc1ccc(Cl)c(Cl)c1)c1cc(Cl)ccc1O | 0.03 µM (≈ 0.0095 µg/mL) | 0.77 µM (≈ 0.244 µg/mL) | 0.19 µM (≈ 0.0601 µg/mL) | 0.77 µM (≈ 0.244 µg/mL) | 0.79 µM (≈ 0.25 µg/mL) | 0.77 µM (≈ 0.244 µg/mL) | 0.09 µM (≈ 0.0285 µg/mL) | – | – | –
2 | O=C(Nc1ccccc1)c1cc(Cl)ccc1O | > 1030 µM | 16.1 µM (≈ 4 µg/mL) | 1.01 µM (≈ 0.25 µg/mL) | 16.1 µM (≈ 4 µg/mL) | 16.1 µM (≈ 4 µg/mL) | 32.3 µM (≈ 8 µg/mL) | 32.3 µM (≈ 8 µg/mL) | 16.1 µM (≈ 4 µg/mL) | 64.6 µM (≈ 16 µg/mL) | 64.6 µM (≈ 16 µg/mL)
3 | O=C(Nc1ccc(Cl)c(Cl)c1)c1ccc(Cl)cc1O | 0.2 µM (≈ 0.0633 µg/mL) | 0.05 µM (≈ 0.0158 µg/mL) | 0.2 µM (≈ 0.0633 µg/mL) | 0.03 µM (≈ 0.0095 µg/mL) | 0.03 µM (≈ 0.0095 µg/mL) | 0.05 µM (≈ 0.0158 µg/mL) | ≤ 0.03 µM | 3.16 µM (≈ 1 µg/mL) | 3.16 µM (≈ 1 µg/mL) | 12.6 µM (≈ 4 µg/mL)
4 | O=C(Nc1ccc([N+](=O)[O-])cc1)c1cc(Cl)ccc1O | 1.71 µM (≈ 0.5 µg/mL) | 1.71 µM (≈ 0.5 µg/mL) | 0.03 µM (≈ 0.00878 µg/mL) | 0.85 µM (≈ 0.249 µg/mL) | 0.85 µM (≈ 0.249 µg/mL) | 1.71 µM (≈ 0.5 µg/mL) | 0.85 µM (≈ 0.249 µg/mL) | ≤ 0.43 µM | 3.42 µM (≈ 1 µg/mL) | 13.7 µM (≈ 4 µg/mL)
5 | O=C(Nc1ccc(Cl)cc1)c1cc(Cl)ccc1O | 14.2 µM (≈ 4 µg/mL) | 56.7 µM (≈ 16 µg/mL) | 3.54 µM (≈ 0.999 µg/mL) | 28.4 µM (≈ 8 µg/mL) | 28.4 µM (≈ 8 µg/mL) | 56.7 µM (≈ 16 µg/mL) | 14.2 µM (≈ 4 µg/mL) | 7.08 µM (≈ 2 µg/mL) | 7.08 µM (≈ 2 µg/mL) | 28.4 µM (≈ 8 µg/mL)
6 | O=C(Nc1ccc(Br)cc1)c1cc(Cl)ccc1O | 3.06 µM (≈ 0.999 µg/mL) | 0.76 µM (≈ 0.248 µg/mL) | 0.19 µM (≈ 0.062 µg/mL) | 0.76 µM (≈ 0.248 µg/mL) | 0.76 µM (≈ 0.248 µg/mL) | 0.76 µM (≈ 0.248 µg/mL) | 0.38 µM (≈ 0.124 µg/mL) | 6.12 µM (≈ 2 µg/mL) | 12.2 µM (≈ 4 µg/mL) | 24.5 µM (≈ 8 µg/mL)
7 | O=C(Nc1ccc(C(F)(F)F)cc1)c1cc(Cl)ccc1O | 1.58 µM (≈ 0.499 µg/mL) | 0.2 µM (≈ 0.0631 µg/mL) | 0.2 µM (≈ 0.0631 µg/mL) | 0.2 µM (≈ 0.0631 µg/mL) | 0.03 µM (≈ 0.00947 µg/mL) | 0.1 µM (≈ 0.0316 µg/mL) | 0.1 µM (≈ 0.0316 µg/mL) | 1.58 µM (≈ 0.499 µg/mL) | ≤ 0.4 µM | 12.7 µM (≈ 4 µg/mL)
8 | COc1ccc(NC(=O)c2cc(Cl)ccc2O)cc1 | > 921 µM | > 921 µM | 28.8 µM (≈ 8 µg/mL) | > 921 µM | > 921 µM | > 921 µM | > 921 µM | – | – | –
9 | COc1ccc(NC(=O)[C@@H](NC(=O)c2cc(Cl)ccc2O)C(C)C)cc1 | > 679 µM | > 679 µM | > 679 µM | > 679 µM | > 679 µM | > 679 µM | > 679 µM | – | – | –
10 | Cc1ccc(NC(=O)[C@H](C)NC(=O)c2cc(Cl)ccc2O)cc1 | > 769 µM | > 769 µM | > 769 µM | > 769 µM | > 769 µM | > 769 µM | > 769 µM | – | – | –
11 | CC(C)[C@H](NC(=O)c1cc(Cl)ccc1O)C(=O)Nc1ccc(C(F)(F)F)cc1 | 4.82 µM (≈ 2 µg/mL) | 4.82 µM (≈ 2 µg/mL) | > 617 µM | 4.82 µM (≈ 2 µg/mL) | 4.82 µM (≈ 2 µg/mL) | 9.64 µM (≈ 4 µg/mL) | 2.41 µM (≈ 1 µg/mL) | 38.6 µM (≈ 16 µg/mL) | 77.1 µM (≈ 32 µg/mL) | 77.1 µM (≈ 32 µg/mL)
12 | CC(C)[C@H](NC(=O)c1ccc(Cl)cc1O)C(=O)Nc1ccc(Br)cc1 | 9.39 µM (≈ 4 µg/mL) | 9.39 µM (≈ 4 µg/mL) | > 601 µM | 9.39 µM (≈ 4 µg/mL) | 9.39 µM (≈ 4 µg/mL) | 18.8 µM (≈ 8 µg/mL) | 2.34 µM (≈ 0.996 µg/mL) | 75.2 µM (≈ 32 µg/mL) | 150 µM (≈ 63.9 µg/mL) | 150 µM (≈ 63.9 µg/mL)
13 | CC(C)[C@H](NC(=O)c1ccc(Cl)cc1O)C(=O)Nc1ccc(Cl)c(Cl)c1 | 38.5 µM (≈ 16 µg/mL) | 2.4 µM (≈ 0.998 µg/mL) | > 615 µM | 2.4 µM (≈ 0.998 µg/mL) | 2.4 µM (≈ 0.998 µg/mL) | 4.81 µM (≈ 2 µg/mL) | 1.2 µM (≈ 0.499 µg/mL) | 77 µM (≈ 32 µg/mL) | 77 µM (≈ 32 µg/mL) | 77 µM (≈ 32 µg/mL)

— ChEMBL document CHEMBL2434928, “New derivatives of salicylamides: Preparation and antimicrobial activity against various bacterial species” (2013)
